Measured values as given in PMC8897028 (Acta Pharmaceutica Sinica. B, 2021).
Changes are numbered by the printed parent chain.

Legend:
Assay type in all cases: cell-based
[1] = biological target: hTRPV1 (Homo sapiens, UniProt Q8NER1); experiment: whole-cell patch-clamp of TRPV1 currents in HEK293 cells; settings: compound 50 μmol/L; current induced by capsaicin 1 μmol/L
In short: (§1)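 Human channel cDNAs were transiently transfected into HEK293 cells with Lipofectamine 2000. EGFP-positive cells were recorded whole-cell 18 h later at 22–24 °C with ~4.0 MΩ fire-polished pipettes. Cells were held at 0 mV with 500-ms ramps from −100 to +100 mV every 2 s. Test compound in perfusion solution was co-applied with agonist, and average current inhibition was summarised; n = 4–6.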

[2] = biological target: hTRPA1 (Homo sapiens, UniProt O75762); experiment: whole-cell patch-clamp of TRPA1 currents in HEK293 cells; settings: compound 50 μmol/L; current evoked by AITC 300 μmol/L
Sequence of hTRPA1 (O75762 whole entry): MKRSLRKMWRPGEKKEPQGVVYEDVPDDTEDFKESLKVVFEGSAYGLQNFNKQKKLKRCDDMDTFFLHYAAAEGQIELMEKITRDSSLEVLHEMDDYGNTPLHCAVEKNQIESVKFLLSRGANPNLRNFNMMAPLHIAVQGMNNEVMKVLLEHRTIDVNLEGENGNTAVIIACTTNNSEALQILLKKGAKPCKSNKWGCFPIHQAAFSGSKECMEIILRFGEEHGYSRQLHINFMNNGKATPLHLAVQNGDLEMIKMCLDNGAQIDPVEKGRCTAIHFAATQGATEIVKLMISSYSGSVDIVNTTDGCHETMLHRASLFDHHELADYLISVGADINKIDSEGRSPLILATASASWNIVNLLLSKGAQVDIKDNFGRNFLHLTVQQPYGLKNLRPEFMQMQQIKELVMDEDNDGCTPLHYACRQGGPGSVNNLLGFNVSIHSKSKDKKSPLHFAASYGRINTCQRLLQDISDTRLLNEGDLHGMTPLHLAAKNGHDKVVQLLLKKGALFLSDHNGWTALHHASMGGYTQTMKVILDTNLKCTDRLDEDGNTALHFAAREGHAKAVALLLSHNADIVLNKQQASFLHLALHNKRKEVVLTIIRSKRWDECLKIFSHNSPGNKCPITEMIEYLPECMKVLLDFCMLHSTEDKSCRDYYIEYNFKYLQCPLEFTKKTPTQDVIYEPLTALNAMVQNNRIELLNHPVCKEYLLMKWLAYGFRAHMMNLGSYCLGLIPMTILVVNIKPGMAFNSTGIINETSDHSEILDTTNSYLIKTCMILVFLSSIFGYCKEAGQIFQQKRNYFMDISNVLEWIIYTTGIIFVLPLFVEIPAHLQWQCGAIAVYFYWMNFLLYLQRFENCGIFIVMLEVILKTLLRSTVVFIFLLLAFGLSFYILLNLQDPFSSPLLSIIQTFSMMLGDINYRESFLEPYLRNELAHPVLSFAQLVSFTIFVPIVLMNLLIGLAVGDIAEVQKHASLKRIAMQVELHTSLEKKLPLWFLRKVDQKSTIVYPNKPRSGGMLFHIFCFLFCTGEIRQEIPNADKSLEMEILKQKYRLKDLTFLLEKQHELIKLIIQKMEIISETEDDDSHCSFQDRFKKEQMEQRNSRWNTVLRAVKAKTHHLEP
In short: as §1

[3] = biological target: T1, mTRPV3 V662A (Mus musculus, UniProt Q8K424, V662A); experiment: whole-cell patch-clamp of mTRPV3 V662A mutant in HEK293 cells; settings: compound 50 μmol/L; 2-APB; compared with WT mTRPV3
T1 sequence (Q8K424 1-791 V662A): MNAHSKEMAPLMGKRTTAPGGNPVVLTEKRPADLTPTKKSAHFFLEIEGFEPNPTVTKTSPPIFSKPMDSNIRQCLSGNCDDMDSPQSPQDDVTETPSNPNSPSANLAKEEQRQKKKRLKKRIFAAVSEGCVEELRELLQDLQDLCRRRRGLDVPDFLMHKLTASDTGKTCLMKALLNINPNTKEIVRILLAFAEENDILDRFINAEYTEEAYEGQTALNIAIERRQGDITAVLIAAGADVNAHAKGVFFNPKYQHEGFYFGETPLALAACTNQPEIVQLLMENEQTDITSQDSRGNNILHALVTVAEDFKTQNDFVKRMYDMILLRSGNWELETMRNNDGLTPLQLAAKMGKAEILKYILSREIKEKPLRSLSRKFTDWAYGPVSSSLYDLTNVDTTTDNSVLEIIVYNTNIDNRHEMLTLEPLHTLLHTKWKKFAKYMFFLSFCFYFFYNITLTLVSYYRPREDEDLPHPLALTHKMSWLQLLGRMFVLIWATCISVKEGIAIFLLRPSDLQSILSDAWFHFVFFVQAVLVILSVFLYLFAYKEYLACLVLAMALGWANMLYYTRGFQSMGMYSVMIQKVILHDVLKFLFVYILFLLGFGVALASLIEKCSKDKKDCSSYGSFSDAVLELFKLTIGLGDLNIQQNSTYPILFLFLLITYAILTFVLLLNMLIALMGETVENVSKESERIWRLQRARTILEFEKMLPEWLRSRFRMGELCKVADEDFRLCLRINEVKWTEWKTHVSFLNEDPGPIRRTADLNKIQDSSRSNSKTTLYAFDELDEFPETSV
In short: (§2)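 Mouse Trpv3 point mutants were made by site-directed mutagenesis, sequence-verified, and transiently expressed in HEK293 cells alongside wild-type mTRPV3. Whole-cell ramp recordings (−100 to +100 mV, 500 ms, holding 0 mV) were made at 22–24 °C. Currents were activated by 2-APB, and inhibition by 50 μmol/L test compound in the presence of 2-APB was compared with wild type; n = 3–8.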

[4] = biological target: T2, mTRPV3 T665A (Mus musculus, UniProt Q8K424, T665A); experiment: whole-cell patch-clamp of mTRPV3 T665A mutant in HEK293 cells; settings: compound 50 μmol/L; 2-APB; compared with WT mTRPV3
T2 sequence (Q8K424 1-791 T665A): T1 sequence (Q8K424 1-791 V662A) with A662V, T665A
In short: as §2

[5] = biological target: T3, mTRPV3 L669A (Mus musculus, UniProt Q8K424, L669A); experiment: whole-cell patch-clamp of mTRPV3 L669A mutant in HEK293 cells; settings: compound 50 μmol/L; 2-APB; compared with WT mTRPV3
T3 sequence (Q8K424 1-791 L669A): T1 sequence (Q8K424 1-791 V662A) with A662V, L669A
In short: as §2

Sequence of hTRPV1 (Q8NER1 whole entry, the tested form may be a part): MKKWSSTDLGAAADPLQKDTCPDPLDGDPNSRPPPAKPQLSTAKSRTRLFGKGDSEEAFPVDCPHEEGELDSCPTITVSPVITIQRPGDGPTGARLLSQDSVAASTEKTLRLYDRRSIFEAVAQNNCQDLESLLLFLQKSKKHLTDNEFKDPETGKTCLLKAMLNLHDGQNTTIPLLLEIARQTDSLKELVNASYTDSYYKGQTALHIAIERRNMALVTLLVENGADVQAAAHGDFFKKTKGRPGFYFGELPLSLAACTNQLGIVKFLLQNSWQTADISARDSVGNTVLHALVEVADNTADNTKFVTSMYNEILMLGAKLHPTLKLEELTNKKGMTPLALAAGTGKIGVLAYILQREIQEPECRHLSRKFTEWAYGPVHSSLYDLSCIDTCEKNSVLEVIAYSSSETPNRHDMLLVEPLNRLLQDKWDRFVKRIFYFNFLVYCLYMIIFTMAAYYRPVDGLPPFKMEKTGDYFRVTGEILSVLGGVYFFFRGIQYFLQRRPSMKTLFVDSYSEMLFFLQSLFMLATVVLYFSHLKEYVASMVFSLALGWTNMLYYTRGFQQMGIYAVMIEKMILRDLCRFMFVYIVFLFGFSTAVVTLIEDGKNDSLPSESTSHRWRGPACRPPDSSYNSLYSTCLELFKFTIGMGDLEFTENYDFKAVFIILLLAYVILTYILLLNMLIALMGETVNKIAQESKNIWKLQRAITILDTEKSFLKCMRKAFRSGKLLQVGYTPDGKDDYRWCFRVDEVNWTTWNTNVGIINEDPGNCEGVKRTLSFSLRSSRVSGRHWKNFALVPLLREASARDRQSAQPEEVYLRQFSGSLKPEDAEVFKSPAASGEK

| Compound | inhibition of TRPV1 currents [1] | inhibition of TRPA1 current [2] | effect of mutation on compound-induced inhibition of mTRPV3 currents [3] | effect of mutation on compound-induced inhibition of mTRPV3 currents [4] | effect of mutation on compound-induced inhibition of mTRPV3 currents [5] |
| --- | --- | --- | --- | --- | --- |
| O=C(/C=C/c1ccc(O)c(O)c1)O[C@@H]1C[C@](O)(C(=O)O)C[C@@H](OC(=O)/C=C/c2ccc(O)c(O)c2)[C@H]1O [IAA, isochlorogenic acid A] | no obvious inhibition | no inhibitory effect | no obvious effect | no obvious effect | no obvious effect |
| O=C(/C=C/c1ccc(O)c(O)c1)O[C@@H]1[C@H](O)C[C@@](O)(C(=O)O)C[C@H]1OC(=O)/C=C/c1ccc(O)c(O)c1 [IAB, isochlorogenic acid B] | no obvious inhibition | no inhibitory effect | no obvious effect | no obvious effect | no obvious effect |
